Screening results deposited in PubChem BioAssay by several laboratories.
STAT1 inh: inhibitors of IFN-gamma induced STAT1 signaling; NIH 3T3 STAT1-luciferase reporter, luminescence; inhibition, % at 5.5 µM; actives 0.35% (n = 200,000); AID 920;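 active = inhibition above a set limit, the mean inhibition across all tested compounds plus 3 SD, cut at about 34% in these data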;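 also: 0% = IFN-gamma with DMSO and 100% = IFN-gamma with 300 µM nifuroxazide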
FLuc act counter: affects firefly luciferase, flagging false hits in luciferase stimulation screens; P08659; ATPlite luciferase biochemical, luminescence, 10 min; 0 = ATP-free wells, 1 = DMSO control; activation factor at 10 µM; 200,000 tested, under 10 active;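 active = luciferase activation factor, scaled between plate controls, of at least 2 with compound at 10 µM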
Target sequence (P08659 whole entry, looked up): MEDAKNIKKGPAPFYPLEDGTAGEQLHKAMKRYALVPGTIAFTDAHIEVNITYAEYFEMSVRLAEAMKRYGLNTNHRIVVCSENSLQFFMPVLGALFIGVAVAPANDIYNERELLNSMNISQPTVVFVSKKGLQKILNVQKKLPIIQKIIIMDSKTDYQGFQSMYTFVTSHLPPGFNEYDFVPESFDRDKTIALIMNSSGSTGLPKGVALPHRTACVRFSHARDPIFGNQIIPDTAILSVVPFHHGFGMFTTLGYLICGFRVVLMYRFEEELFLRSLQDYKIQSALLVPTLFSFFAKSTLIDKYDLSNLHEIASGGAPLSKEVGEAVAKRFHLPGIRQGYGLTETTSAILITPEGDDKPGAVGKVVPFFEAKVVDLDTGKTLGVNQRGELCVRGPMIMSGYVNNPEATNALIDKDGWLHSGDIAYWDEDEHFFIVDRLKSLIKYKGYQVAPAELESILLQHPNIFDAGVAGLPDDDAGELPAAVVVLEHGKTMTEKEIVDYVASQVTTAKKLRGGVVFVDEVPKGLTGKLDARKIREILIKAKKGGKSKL
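assay system = Luciferase/luciferin detection reagent, cell-free biochemical luciferase assay | also added = ATP substrate | times = 10 min post-reagent at room temperature | measured by = luminescence from luciferase reaction | measure = luciferase activation, seen as luminescence increase over controls | benchmarks = low control with PBS replacing ATP, high control enzyme plus ATP without compound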
STAT3 inh: inhibitors of IL-6 induced STAT3 signaling. inhibition, % at 5.5 µM. actives 0.89% (n = 190,000). AID 862. U3A cells, IL-6 STAT3-luciferase reporter, luminescence; host cell line lacks STAT1;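 active = inhibition above the mean inhibition across all screened compounds plus 3 SD, cut at about 44% in these data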;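 also: 0% = DMSO only wells and 100% = 100 µM nifuroxazide control wells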
FLuc inhib CS: counter-screen for luciferase assay inhibitors: firefly luciferase inhibition; P08659; inhibition, % at 10 µM; actives 1.5% (n = 200,000); ATPLite firefly luciferase biochemical luminescence, 10 min;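 active = inhibition above about 50% when tested at 10 µM, limit read from the data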
STAT1 activator: increases IFN-gamma driven STAT1 reporter signal; activation (% of control), % at 5.5 µM; actives 2.6% (n = 200,000); NIH 3T3 STAT1-luciferase reporter, luminescence; 100% = IFN-gamma alone, no compound;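 active = activation above the screen-wide mean activation plus 3 SD, cut at about 130% in these data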;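 also: raw ratio to IFN-gamma control signal so 100% means no change and 0% no light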
STAT3 act: STAT3 signaling activation; U3A cells, IL-6 STAT3-luciferase reporter, luminescence; 100% = signal with IL-6 EC80 alone; activation (% of control), % at 5.6 µM; actives 0.91% (n = 190,000); AID 871;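 active = activation above the screen-wide mean of compound activation plus 3 SD, cut at about 130% in these data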;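 also: 0% = background luminescence of wells with medium and substrate only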
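Assay system – human STAT1-deficient U3A cells with stable STAT3-luciferase reporter · Also added – IL-6 (33 ng/mL) · Schedule – compound 1 h, then IL-6 6 h at 37 °C · Technique – reporter luminescence signal · Evaluation – % activation versus median of IL-6-stimulated wells · Benchmarks – IL-6-only wells as 100% reference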
* marks the source's active call; other numbers are inactive results; · = no result given. Compounds with a hit are over-represented: about 4.9% of the library has one in this group of screens.

SMILES | STAT1 inh | FLuc act counter | STAT3 inh | FLuc inhib CS | STAT1 activator | STAT3 act
Cc1ccc(C(=O)Nc2nnc(C3CCCCC3)s2)o1 | -16 | 0.5 | 13 | 52* | 115 | 89
Nc1nc2ccccc2n1C(=O)c1ccco1 | -43 | 0.6 | -7 | 43 | 139* | 105
Cc1ccc(NC(=O)CN2C(=O)C3C4C=CC(C4)C3C2=O)cc1S(=O)(=O)N(C)C (stereo not drawn) | 0 | 1.1 | 2 | -8 | 100 | 97
CCCCN(C(=O)/C=C/c1ccco1)c1c(N)n(Cc2ccccc2)c(=O)[nH]c1=O | -2 | 1 | 1 | -4 | 100 | 101
COc1ccc(C2C(=O)c3ccccc3C2=O)cc1 | -2 | 0.1 | -3 | 90* | 102 | 105
Cc1nc2ccc(NC(=O)CCS(=O)(=O)c3ccccc3)cc2s1 | -22 | 0.9 | -12 | 9 | 119 | 107
CCOC(=O)CS(=O)(=O)c1ccc(O)cc1 | -14 | 1.1 | 2 | -6 | 112 | 105
O=C(c1ccc(-c2ccc([N+](=O)[O-])cc2Cl)o1)N1CCOCC1 | -35 | 0.9 | -16 | 14 | 133* | 113
CCNc1nc(N)c(C(=O)c2ccc(Cl)s2)s1 | -49 | 1 | 15 | 3 | 144* | 90
CCc1ccc(NC(=O)c2ccccc2NC(=O)C2CCCO2)cc1 (stereo not drawn) | -18 | 1 | -13 | 2 | 116 | 116
CCOc1ccc(C(=O)Nc2cccc(C(=O)O)c2)cc1Cl | 71* | 0.2 | 93* | 79* | 34 | 25
O=C(O)Cc1sc(Nc2ccc(F)cc2)nc1-c1cccs1 | -22 | 0.9 | -5 | 5 | 120 | 105
COc1ccc(-c2nn(-c3ccccc3)cc2/C=N/NC(=O)c2ccc(Br)o2)cc1 | 0 | 1 | 45* | -4 | 100 | 69
CCOc1ccc(CN2CCN(Cc3cnc(-c4ccccc4)s3)CC2CCO)cc1 (stereo not drawn) | -4 | 1 | 15 | 0 | 102 | 93
Cc1cc(=O)oc2ccc(OC(=O)CC(C)C)cc12 | -8 | 1.1 | 4 | -7 | 104 | 100
COc1ccc(C2=Nc3cccc4cccc(c34)N2)cc1 | 6 | 0.9 | -30 | 11 | 95 | 135*
C[n+]1cn(CC(O)COCc2ccccc2)c2ccccc21 (stereo not drawn) | -10 | 1.1 | -5 | -6 | 109 | 109
COc1cc(/C=N/N2C(=O)C3C4C=CC(CC4)C3C2=O)ccc1O (stereo not drawn) | -31 | 0.9 | 5 | 14 | 127 | 106
Clc1ccc(-n2ncc3c(NCCN4CCOCC4)ncnc32)cc1 | -6 | 0.9 | 25 | 9 | 97 | 80
O=C(NC1C(=O)NNC1c1ccccc1)c1ccc(F)cc1 (stereo not drawn) | -32 | 1.1 | 3 | -5 | 129* | 101
Cc1c(NC(=O)COC(=O)c2ccc(S(=O)(=O)N3CCOCC3)cc2)c(=O)n(-c2ccccc2)n1C | -4 | 1 | -3 | -4 | 102 | 106
CCN(CC)C(=O)C(=O)c1cn(CCOc2ccccc2)c2ccccc12 | 2 | 1.1 | 9 | -6 | 98 | 100
CCc1ccccc1NC(=O)CSc1ccsc1[N+](=O)[O-] | -3 | 1 | -3 | -2 | 103 | 102
Cc1ccc(S(=O)(=O)CCc2nc3ccccc3[nH]2)cc1C | -1 | 1 | 9 | -4 | 100 | 97
Cn1ccnc1SCC(=O)Nc1nc2ccccc2s1 | -39 | 1 | 20 | 1 | 134* | 89
SMILES | STAT1 inh | FLuc act counter | STAT3 inh | FLuc inhib CS | STAT1 activator | STAT3 act
Cc1ccc(N/C=C(/C#N)c2ccsc2)cc1 | -44 | 1 | -6 | 1 | 134* | 105
COc1ccc(-c2cc(=O)c3ccccc3[nH]2)cc1 | -3 | 0.9 | 2 | 11 | 103 | 96
CCCS(=O)c1nc(C)cc(C)c1S(C)(=O)=O (stereo not drawn) | -7 | 1 | 5 | 0 | 105 | 105
Cc1ccccc1OCCNC(=O)c1ccc2ccccc2n1 | -47 | 1 | -3 | 4 | 141* | 103
Cc1[nH]n(-c2ccc([N+](=O)[O-])cc2)c(=O)c1C=NCC1CCCO1 (stereo not drawn) | -39 | 1 | -4 | -2 | 135* | 108
Cc1ccc(O)c(N=Cc2sc3ccccc3c2Cl)c1 | 3 | 0.7 | -6 | 28 | 97 | 104
COc1ccc(/C=N/N=C2\SC(CC(=O)O)C(=O)N2c2ccccc2)cc1 (stereo not drawn) | -8 | 1 | -11 | -3 | 107 | 107
COC(=O)c1ccc(/C=C(\C#N)c2nc3ccccc3s2)cc1 | 4 | 0.9 | 5 | 9 | 96 | 99
c1ccc(CSc2nnc(NC3=NCCCCC3)s2)cc1 | -43 | 1 | -6 | 4 | 140* | 111
COc1ccc(-c2[nH]ncc2N=Nc2ccccc2)cc1 | -31 | 1 | 12 | -1 | 130* | 96
N#C/C(=C/Nc1ccccc1)c1ccsc1 | -10 | 1 | 1 | -2 | 99 | 99
CN1CC(c2ccc(C#N)cc2)C2(COc3ccccc3C2=O)C12C(=O)Nc1ccccc12 (stereo not drawn) | 0 | 1.1 | 0 | -9 | 100 | 109
C(=N\Nc1nc2ccccc2s1)/c1cccs1 | -51 | 0.5 | -19 | 48 | 146* | 119
Nc1ccccc1-c1nc2ccccc2s1 | -47 | 0.9 | -35 | 15 | 144* | 132
O=C(NC(=S)NC1CCCCCC1)c1cncc(Br)c1 | -46 | 1 | -20 | 1 | 141* | 117
CS(=O)(=O)NN1C(=O)c2ccccc2NC1c1c[nH]c2ccccc12 (stereo not drawn) | -12 | 1 | -4 | -5 | 111 | 103
Cn1c(COc2ccc(Br)cc2)nnc1SC1CCc2ccccc2C1=O (stereo not drawn) | 3 | 1 | -42 | -4 | 98 | 133*
CCOC(=O)c1cc(C(=O)Nc2ccccc2F)nn1C | -36 | 0.9 | 5 | 14 | 133* | 102
COc1ccc(O)c(CNc2ccccc2F)c1 | -5 | 1 | 19 | -1 | 103 | 86
Cc1cc(Nc2ccccc2)n(-c2ccc(C(=O)O)cc2)n1 | 4 | 1 | 1 | -4 | 96 | 104
CCOc1ccc(N2Cc3ncccc3C2=O)cc1 | -42 | 0.6 | 30 | 38 | 140* | 76
CCC(C)(C)C1CCc2c(sc(NC(=O)c3cccs3)c2C(N)=O)C1 (stereo not drawn) | 16 | 0.9 | 10 | 10 | 85 | 93
CCc1ccccc1NC(=S)N(CCN1CCOCC1)Cc1ccccc1F | -12 | 1.1 | 5 | -7 | 109 | 101
O=C(OCC(F)(F)F)c1cccc(COc2ccc3ccccc3c2)c1 | 88* | 1 | 102* | 3 | 19 | 15
Cc1nnc(NC(=O)c2ccc3ccccc3n2)s1 | -45 | 0.6 | -34 | 36 | 138* | 136*
